# Measurements gathered from unrelated publications.
# Target: Mitogen-activated protein kinase 9 (MAPK9, Homo sapiens, UniProt P45984)
Structure (SMILES),effect on,mode,technique,tested at,quantity,value
C=CC(=O)N1CCC([C@@H]2CCNc3c(C(N)=O)c(-c4ccc(Oc5ccccc5)cc4)nn32)CC1,enzyme activity,inhibitor,,1 µM,inhibition,0%
CCCCC(=O)Nc1ccc(-c2ccc3ncn(CCC)c(=O)c3c2)cn1,binding,,competition with immobilised ligand,0.5 µM,remaining binding,68%
COc1ccc2oc(-c3ccc4nc(N)oc4c3)c/c(=N\c3ccccc3NC(=O)CCN)c2c1,binding,,,1 µM,remaining binding,98%
Cc1ccc(NC(=O)c2ccnc(C(F)(F)F)c2)cc1-c1cc(OCCO)nc(N2CCOCC2)c1,binding,,competition with immobilised ligand,1 µM,remaining binding,83%
N#Cc1ccc(NC(=O)Nc2ccccc2)cc1,cell-free assay,,competition with immobilised ligand,25 µM,remaining binding,100%
C[C@H]1CC[C@H](n2c3cnccc3c3cnc(Nc4ccc5c(n4)CCN(C(=O)CO)C5)nc32)CC1,binding,,competition with immobilised ligand,1 µM,remaining binding,2.6%
C=CC(=O)N1CCC[C@@H](n2nc(-c3ccc(Oc4ccccc4)cc3)c3c(N)ncnc32)C1,enzyme activity,inhibitor,,1 µM,inhibition,21%
C#Cc1cnc(Nc2ccnc(CO)c2)nc1Nc1ccccc1S(C)(=O)=NC#N (stereo not drawn),cell-free assay,,,1 µM,remaining signal,58%
C1=C/COCc2cc(ccc2OCCN2CCCC2)Nc2nccc(n2)-c2cccc(c2)COC/1,cell-free assay,,,0.1 µM,remaining signal,47%
